{"source": "ChEMBL document CHEMBL1136850", "about": "“Neuroprotective activity and evaluation of Hsp90 inhibitors in an immortalized neuronal cell line” (Bioorg Med Chem, 2009)", "key": {"[1]": {"test_system": "SH-SY5Y", "experiment": "Toxicity in human SH-SY5Y cells at 10 uM by trypan blue exclusion method", "type": "cell-based"}, "[2]": {"test_system": "SH-SY5Y", "experiment": "Neuroprotection against beta-amyloid peptide 1-42-induced toxicity in human SH-SY5Y cells assessed as lactate dehydrogenase release", "type": "functional, cell-based", "in_short": "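Proliferating SH-SY5Y cells were grown in DMEM with 10% FBS at 37°C in 5% CO2, then seeded into 96-well plates. Drug or DMSO was given 2 h before 10 μM Aβ in serum-free DMEM for 48 h. LDH released into the cleared medium was read kinetically as NADH oxidation (50 mM phosphate pH 7.4, 1 mM pyruvate, 0.2 mM NADH; […], 5 min, 25°C). Aβ alone was set as 100% cell death. Mean ± S.E.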"}, "[3]": {"test_system": "SH-SY5Y", "experiment": "Neuroprotection against beta-amyloid peptide 1-42-induced toxicity in retinoic acid-differentiated human SH-SY5Y cells assessed as lactate dehydrogenase release at 1 uM", "type": "functional", "in_short": "(§1)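 SH-SY5Y cells were differentiated for 7 days with 10 μM retinoic acid until they stopped proliferating and grew neurites. Drug was added 2 h before 10 μM Aβ in serum-free DMEM for 48 h. Released LDH was measured by NADH oxidation (pyruvate 1 mM, NADH 0.2 mM, pH 7.4; […] over 5 min at 25°C). Protection is expressed against Aβ alone, taken as 100% death.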"}, "[4]": {"test_system": "SH-SY5Y", "experiment": "Toxicity in retinoic acid-differentiated human SH-SY5Y cells assessed as effect on cell morphology at 10 uM after 24 hrs by trypan blue exclusion method", "type": "cell-based", "in_short": "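Retinoic acid-differentiated SH-SY5Y cells (10 μM RA, 7 days) were exposed to 10 μM drug or DMSO without Aβ for 24 h. Neurite morphology was examined by phase-contrast microscopy. Viability was counted by 0.04% trypan blue exclusion.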"}, "[5]": {"test_system": "SH-SY5Y", "experiment": "Neuroprotection against beta-amyloid peptide 1-42-induced toxicity in retinoic acid-differentiated human SH-SY5Y cells assessed as lactate dehydrogenase release", "type": "functional, cell-based", "in_short": "as §1"}, "[6]": {"test_system": "SH-SY5Y", "experiment": "Neuroprotection against beta-amyloid peptide 1-42-induced toxicity in retinoic acid-differentiated human SH-SY5Y cells assessed as lactate dehydrogenase release at 10 nM", "type": "functional, cell-based", "in_short": "as §1"}}, "note": "pEC50: −log10 of the molar value. Active and inactive are the calls of the source. The calls are words filed in the database; no cut-off is given here."}
{"smiles": "CO[C@@H]1[C@@H](O)[C@@H](O)[C@H](Oc2ccc3cc(NC(C)=O)c(=O)oc3c2C)OC1(C)C", "values": [{"measurement": "AC50", "setting": "[1]", "result": "Non-toxic"}, {"measurement": "pEC50", "setting": "[2]", "result": 8.83}, {"measurement": "Activity", "setting": "[3]", "result": 70, "unit": "%"}, {"measurement": "Activity", "setting": "[4]", "result": "Non-toxic"}]}
{"smiles": "CO[C@@H]1[C@@H](O)[C@@H](O)[C@H](Oc2ccc3cc(NC(=O)CCCCCCC(=O)Nc4cc5ccc(O[C@@H]6OC(C)(C)[C@H](OC)[C@@H](O)[C@H]6O)c(C)c5oc4=O)c(=O)oc3c2C)OC1(C)C", "values": [{"measurement": "AC50", "setting": "[1]", "result": "Non-toxic"}, {"measurement": "pEC50", "setting": "[2]", "result": 8.35}, {"measurement": "Activity", "setting": "[4]", "result": "Non-toxic"}]}
{"smiles": "CO[C@@H]1[C@@H](O)[C@@H](O)[C@H](Oc2ccc3cc(NC(C)=O)c(=O)oc3c2)OC1(C)C", "values": [{"measurement": "pEC50", "setting": "[2]", "result": 8.31}, {"measurement": "Activity", "setting": "[4]", "result": "Non-toxic"}]}
{"smiles": "O=C(O)/C=C/c1nn(Cc2ccc(Cl)cc2Cl)c2cc(C(F)(F)F)ccc12", "values": [{"measurement": "Activity", "setting": "[5]", "result": "inactive"}]}
{"smiles": "CC1=C(O)C(=O)C=C2C1=CC=C1[C@@]2(C)CC[C@@]2(C)[C@@H]3C[C@](C)(C(=O)O)CC[C@]3(C)CC[C@]12C", "note": "[CELASTROL]", "values": [{"measurement": "pEC50", "setting": "[2]", "result": 7.42}]}
{"smiles": "O=C(O[C@@H]1Cc2c(O)cc(O)cc2O[C@@H]1c1cc(O)c(O)c(O)c1)c1cc(O)c(O)c(O)c1", "note": "[EPIGALOCATECHIN GALLATE]", "values": [{"measurement": "pEC50", "setting": "[2]", "result": 7.40}]}
{"smiles": "CC(=O)O[C@@H]1C[C@H]2C(C)(C)C(=O)C=C[C@]2(C)[C@H]2CC[C@@]3(C)[C@H](c4ccoc4)OC(=O)[C@H]4O[C@]43[C@@]21C", "note": "[GEDUNIN]", "values": [{"measurement": "pEC50", "setting": "[2]", "result": 7.41}]}
{"smiles": "COC1=C2C[C@@H](C)C[C@H](OC)[C@H](O)[C@@H](C)/C=C(\\C)[C@H](OC(N)=O)[C@@H](OC)/C=C\\C=C(/C)C(=O)NC(=CC1=O)C2=O", "note": "[GELDANAMYCIN]", "values": [{"measurement": "Activity", "setting": "[6]", "result": "Active"}, {"measurement": "Activity", "setting": "[5]", "result": "inactive"}, {"measurement": "pEC50", "setting": "[2]", "result": 7.37}, {"measurement": "Activity", "setting": "[4]", "result": "Toxic"}]}
{"smiles": "CO[C@@H]1[C@@H](OC(N)=O)[C@@H](O)[C@H](Oc2ccc3c(O)c(NC(=O)c4ccc(O)c(CC=C(C)C)c4)c(=O)oc3c2C)OC1(C)C", "note": "[NOVOBIOCIN]", "values": [{"measurement": "Activity", "setting": "[6]", "result": "Active"}, {"measurement": "Activity", "setting": "[5]", "result": "Active"}, {"measurement": "pEC50", "setting": "[2]", "result": 7.32}, {"measurement": "Activity", "setting": "[4]", "result": "Toxic"}]}
